Experimental data of several laboratories.
Lines come from different studies, so protocols differ.
Target: Dual serine/threonine and tyrosine protein kinase (DSTYK, Homo sapiens, UniProt Q6XUX3)
Sequence (Q6XUX3 1-929, as in one of the studies): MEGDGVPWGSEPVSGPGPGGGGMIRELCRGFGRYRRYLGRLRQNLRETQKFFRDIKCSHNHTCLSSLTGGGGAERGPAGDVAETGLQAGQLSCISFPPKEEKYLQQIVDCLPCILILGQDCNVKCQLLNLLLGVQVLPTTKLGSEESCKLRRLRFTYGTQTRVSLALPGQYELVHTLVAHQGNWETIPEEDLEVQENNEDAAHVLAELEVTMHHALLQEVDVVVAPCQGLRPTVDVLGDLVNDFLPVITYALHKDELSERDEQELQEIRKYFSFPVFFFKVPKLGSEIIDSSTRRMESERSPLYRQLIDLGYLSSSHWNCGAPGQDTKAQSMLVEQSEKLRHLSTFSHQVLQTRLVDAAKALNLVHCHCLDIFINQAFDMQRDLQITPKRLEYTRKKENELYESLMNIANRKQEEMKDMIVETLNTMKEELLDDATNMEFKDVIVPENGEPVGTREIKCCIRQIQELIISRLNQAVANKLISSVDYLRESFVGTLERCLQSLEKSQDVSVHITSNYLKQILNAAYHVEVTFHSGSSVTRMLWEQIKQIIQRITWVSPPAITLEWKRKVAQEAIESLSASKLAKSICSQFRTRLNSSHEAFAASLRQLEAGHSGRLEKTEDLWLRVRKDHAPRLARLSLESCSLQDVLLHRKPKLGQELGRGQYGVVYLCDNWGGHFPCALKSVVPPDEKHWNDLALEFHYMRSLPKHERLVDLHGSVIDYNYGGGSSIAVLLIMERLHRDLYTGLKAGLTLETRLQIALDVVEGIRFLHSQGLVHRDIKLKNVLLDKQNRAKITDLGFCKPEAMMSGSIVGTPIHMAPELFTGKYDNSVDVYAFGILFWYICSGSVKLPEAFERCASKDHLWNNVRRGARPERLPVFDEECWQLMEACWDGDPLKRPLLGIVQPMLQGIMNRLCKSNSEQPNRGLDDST

| Compound | test | conditions | remaining binding |
| --- | --- | --- | --- |
| CCc1ccccc1C(=O)Nc1n[nH]c2c(C)c(F)c(C3C(C#N)=C(C)N(C)C(C)=C3C#N)cc12 | cell-free assay, competition with immobilised ligand | 1 µM | 95% |
| N[C@H]1CCN(c2nccc(-c3cnn4ncccc34)n2)C1 | binding | 1 µM | 100% |
| O=C(c1ccc(Nc2ncc(Cl)c(-c3cc4ccccc4s3)n2)cc1)N1CCC(N2CCCC2)CC1 | binding, competition with immobilised ligand | 1 µM | 32% |
| CNC(=O)c1ccc(Nc2ncc(C(F)(F)F)c(NCc3nccnc3N(C)S(C)(=O)=O)n2)cc1 | cell-free assay, competition with immobilised ligand | 0.1 µM | 87% |
| F[C@@H]1CCN(c2nccc(-c3cnn4ncccc34)n2)C1 | binding | 1 µM | 100% |
| O=C(NCCCN1CCOCC1)c1ccc(Nc2ncc(Cl)c(-c3ccc(Cl)s3)n2)cc1 | binding, competition with immobilised ligand | 1 µM | 89% |
| O=C(NCc1ncc(C(F)(F)F)cc1Cl)c1ccc2c(c1)C1(CCS(=O)(=O)CC1)[C@@H](C1CC1)N2S(=O)(=O)c1ccc(F)cc1 | cell-free assay, competition with immobilised ligand | 1 µM | 78% |
| CN(C)c1nccc(-c2cnn3ncccc23)n1 | binding | 1 µM | 96% |
| O=C(c1ccc(Nc2ncc(Cl)c(-c3ccc(Cl)s3)n2)cc1)N1CCC(N2CCCC2)CC1 | binding, competition with immobilised ligand | 1 µM | 14% |
| CN(C)C(=O)Cn1cc(-c2nc(C3(c4ccc(-c5cnc(N)nc5)cc4)CC3)no2)cn1 | cell-free assay, competition with immobilised ligand | 1 µM | 94% |
| c1cnn2ncc(-c3ccnc(N4CCC45COC5)n3)c2c1 | binding | 1 µM | 79% |
| O=C1CCc2cc(Nc3cc(OC4CCOCC4)c([N+](=O)[O-])cc3Cl)ccc2N1 | cell-free assay, competition with immobilised ligand | 1 µM | 90% |
| COc1ncc2cc3ccccc3nc2c1C#N | cell-free assay, competition with immobilised ligand | 5 µM | 100% |
| C[C@@H](c1ccc(-n2cnc3c(N)ncnc32)cc1)N1CCc2nn(C)c(Cc3ccccc3)c2C1=O | binding, competition with immobilised ligand | 0.1 µM | 58% |
| COc1cnc(Nc2cccc(S(N)(=O)=O)c2)nc1N1CCN(c2ccccc2)CC1 | binding, competition with immobilised ligand | 1 µM | 100% |
| C[C@@H]1CCN(c2nccc(-c3cnn4ncccc34)n2)C1 | binding | 1 µM | 77% |
| COc1cnc(Nc2cccc(S(N)(=O)=O)c2)nc1N1CCN(c2ccccc2)C(=O)C1 | binding, competition with immobilised ligand | 1 µM | 89% |
| CN1CCN(c2cnc3c(C4CCN(C(=O)c5ccc(OC(F)(F)F)cc5N)CC4)ncnc3c2)CC1 | cell-free assay, competition with immobilised ligand | 1 µM | 100% |
| O=C(NCC1CCOCC1)c1n[nH]cc1NC(=O)c1c(F)cccc1F | binding, competition with immobilised ligand | 1 µM | 86% |
| COc1ccnn2ncc(-c3ccnc(N(C)C)n3)c12 | binding | 1 µM | 100% |
| NS(=O)(=O)c1cc(NC(=O)Cc2ccccc2)ccc1Oc1cccc(Cl)c1 | cell-free assay, competition with immobilised ligand | 1 µM | 83% |
| CCN1CCN(Cc2ccc(C(=O)Nc3ccc(C)c(Oc4ccc5c(c4)CC(=O)N5)c3)cc2C(F)(F)F)CC1 | binding, competition with immobilised ligand | 1 µM | 100% |
